Measurements collected from several papers.
Target: Tyrosine-protein kinase Fes/Fps (FES, Homo sapiens, UniProt P07332)

Structure (SMILES)	observed	technique	tested at	remaining binding
CCN1CCN(Cc2ccc(C(=O)Nc3ccc(C)c(Oc4ccc5c(c4)CC(=O)N5)c3)cc2C(F)(F)F)CC1	binding	competition with immobilised ligand	1 µM	97%
CNC(=O)Nc1ccc2c(c1)[C@@]1(CC2)OC(=O)N(CC(=O)N(Cc2ccc(F)cc2)[C@@H](C)C(F)(F)F)C1=O	cell-free assay	competition with immobilised ligand	1 µM	85%
CN(CCCC(F)(F)F)c1nccc(-c2cnn3ncccc23)n1	binding	–	1 µM	95%
O=C(c1ccc(Nc2nccc(-c3cc4ccccc4s3)n2)cc1)N1CCC(N2CCCC2)CC1	binding	competition with immobilised ligand	1 µM	93%
Nc1ncc2c(n1)-c1c([nH]c3ccc(C#CC4CC4)cc13)CCCC2	binding	competition with immobilised ligand	1 µM	100%
F[C@@H]1CCN(c2nccc(-c3cnn4ncccc34)n2)C1	binding	–	1 µM	77%
O=C(c1ccc(Nc2ncc(Cl)c(-c3cc4ccccc4s3)n2)cc1)N1CCC(N2CCCC2)CC1	binding	competition with immobilised ligand	1 µM	74%
c1cnn2ncc(-c3ccnc(N4CCC45COC5)n3)c2c1	binding	–	1 µM	95%
CS(=O)(=O)N1CCCC(NC(=O)[C@H](CCC2CCCCC2)NC(=O)c2ccc(CNc3ncnc4c3nnn4-c3ccccc3)cc2)C1 (stereo partly shown)	cell-free assay	competition with immobilised ligand	0.1 µM	87%
COc1cnc(Nc2cccc(S(N)(=O)=O)c2)nc1N1CCN(c2ccccc2)C(=O)C1	binding	competition with immobilised ligand	1 µM	100%
Cc1c[nH]c2nccc(Oc3c(F)cc(Nc4cc(Cl)nc(N)n4)cc3F)c12	cell-free assay	competition with immobilised ligand	0.1 µM	100%
C[C@@H]1CCN(c2nccc(-c3cnn4ncccc34)n2)C1	binding	–	1 µM	100%
COc1cnc(Nc2cccc(S(N)(=O)=O)c2)nc1N1CCN(c2ccccc2)CC1	binding	competition with immobilised ligand	1 µM	100%
COc1ncc2cc3ccccc3nc2c1C#N	cell-free assay	competition with immobilised ligand	5 µM	100%
Cc1nccc(COC(=O)N2C[C@@H]3[C@@H](CNC(=O)c4ccc5[nH]nnc5c4)[C@@H]3C2)n1	cell-free assay	competition with immobilised ligand	1 µM	99%
O=C(NCCCN1CCOCC1)c1ccc(Nc2nccc(-c3cc4ccccc4s3)n2)cc1	binding	competition with immobilised ligand	1 µM	85%
Cn1nc(C(=O)NCc2ccc(C(=O)O)cc2)cc1-c1ccc2[nH]ccc2c1	cell-free assay	competition with immobilised ligand	0.1 µM	95%
N[C@H]1CCN(c2nccc(-c3cnn4ncccc34)n2)C1	binding	–	1 µM	100%
COc1cc(-c2cn(C3CCc4c(F)cccc4N(CC(F)(F)F)C3=O)nn2)ccc1-n1cnc(C)c1 (stereo not shown)	cell-free assay	competition with immobilised ligand	1 µM	100%
CN(c1nccc(-c2cnn3ncccc23)n1)C1CC1	binding	–	1 µM	100%
CC(C)(O)c1cncc(-c2nc3ccc(F)cc3n2C2CC2)c1	cell-free assay	competition with immobilised ligand	1 µM	100%
O=C(NCC1CCOCC1)c1n[nH]cc1NC(=O)c1c(F)cccc1F	binding	competition with immobilised ligand	1 µM	100%
